Tests used:
[1] = test system: R-Luc-ARE-A90-MALAT1 reporter; type: cell-based, human; conditions: λN-HA-TTPΔNIM with GFP-GYF2 and/or λN-HA-4EHP, GYF1/2-null HEK293T cells
Outline: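 Wild-type and GYF1/2-null HEK293T cells received 1 µg R-Luc-ARE-A90-MALAT1 reporter and 0.25 µg F-Luc-GFP control. Where indicated, they also received 50 ng λN-HA-TTPΔNIM, 0.2 µg GFP-MBP, 1 µg GFP-GYF2 (wild type or C*) and 0.5 µg λN-HA-4EHP. Dual luciferase was measured 2 d post-transfection. R-Luc/F-Luc was set to 100% without TTP for each cell line.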

[2] = test system: R-Luc-6xMS2-A95-MALAT1 reporter; test: Tethering assay, R-Luc-6xMS2-A95-MALAT1 reporter, HEK293T cells; type: cell-based, human; conditions: MS2-HA-GYF2, HEK293T cells
Outline: (§1)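 HEK293T cells transfected with 0.25 µg F-Luc-GFP control plasmid, 0.5 µg R-Luc-6xMS2-A95-MALAT1 reporter (or R-Luc-A95-MALAT1, lacking MS2 sites), 0.25 µg GFP-MBP, and 0.3 µg MS2-HA or 1 µg MS2-HA-GYF2 (wild type or canonical mutant) plasmid. Dual luciferase read 2 d post-transfection. R-Luc normalized to F-Luc, set to 100% for MS2-HA. Mean ± SD of three independent experiments.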

[3] = test system: R-Luc-A95-MALAT1 reporter; test: Tethering assay, reporter lacking the MS2-binding sites; type: cell-based, human; conditions: MS2-HA-GYF2, HEK293T cells
Outline: as §1

[4] = test system: R-Luc-5BoxB-A95-MALAT1 reporter; type: cell-based, human; conditions: λN-HA-4EHP with GFP-MBP or GFP-GYF2, GYF1/2-null HEK293T cells
Outline: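 GYF1/2-null and control HEK293T cells were seeded at 0.6 × 10^6 cells per well and lipofected. Each well received 0.25 µg F-Luc-GFP control, 0.5 µg R-Luc-5BoxB-A95-MALAT1 reporter, and 0.3 µg λN-HA or 0.7 µg λN-HA-4EHP. Cells also got 0.25 µg GFP-MBP, 1.8 µg GFP-GYF2 wild type or 1.2 µg C* mutant. Luciferases were read after 2 d. R-Luc/F-Luc was set to 100% for λN-HA. Mean ± SD, three independent experiments.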

[5] = molecular target: T1, 4EHP–4E-BP1 complex (Homo sapiens, UniProt O60573); test: Competition assay, preassembled 4EHP–4E-BP1 complex; type: biochemical; conditions: competition assay with equimolar GYF2 fragment
T1 sequence (O60573 52-234): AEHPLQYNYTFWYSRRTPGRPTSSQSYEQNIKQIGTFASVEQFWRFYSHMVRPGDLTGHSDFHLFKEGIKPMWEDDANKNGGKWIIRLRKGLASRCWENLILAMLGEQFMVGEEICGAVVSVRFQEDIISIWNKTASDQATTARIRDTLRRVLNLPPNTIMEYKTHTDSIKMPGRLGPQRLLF

[6] = molecular target: T2, 4EHP RE-LL–4E-BP1 complex (Homo sapiens, UniProt O60573, E149L/R103L); test: Competition assay, preassembled 4EHP RE-LL–4E-BP1 complex; type: biochemical; conditions: after 60 min of incubation with equimolar GYF2 fragment
T2 sequence (O60573 52-234 R103L/E149L): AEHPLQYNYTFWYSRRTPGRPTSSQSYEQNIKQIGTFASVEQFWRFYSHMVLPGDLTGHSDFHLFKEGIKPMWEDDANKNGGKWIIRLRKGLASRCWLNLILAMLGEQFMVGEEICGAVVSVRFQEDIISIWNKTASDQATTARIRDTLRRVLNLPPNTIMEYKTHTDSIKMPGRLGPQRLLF

[7] = molecular target: T3, 4EHP–GYF2 (35–105) complex (Homo sapiens, UniProt O60573+Q6Y7W6); test: ITC, m7GpppG cap analog vs 4EHP–GYF2 complex; type: binding; conditions: 20 mM HEPES pH 7.5, 200 mM NaCl
T3 sequence (O60573 52-234): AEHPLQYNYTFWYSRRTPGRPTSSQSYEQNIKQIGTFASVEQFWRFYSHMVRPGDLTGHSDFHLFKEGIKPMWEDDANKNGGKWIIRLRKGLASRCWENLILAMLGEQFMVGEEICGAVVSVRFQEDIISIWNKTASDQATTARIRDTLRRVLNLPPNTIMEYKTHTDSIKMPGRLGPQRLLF
T3 sequence (Q6Y7W6 35-105 partner limits assumed): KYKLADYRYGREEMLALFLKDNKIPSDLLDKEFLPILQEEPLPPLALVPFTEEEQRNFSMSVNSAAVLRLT

In the case of “GYF2 C: GYF2 residues K35–K54, canonical 4EHP-binding region (KYKLADYRYGREEMLALFLK; UniProt Q6Y7W6 35-54, looked up, fragment)”, the “TTP-mediated repression of the ARE reporter, GYF1/2-null cells” value [1] is reported as “No restoration was observed” and the “repression of MS2 reporter expression” value [2] is reported as “still repressed the expression of the R-Luc-6xMS2-A95-MALAT1 reporter as efficiently as wild-type GYF2”.

B1: GYF2: Hs GIGYF2 Q6Y7W6-1, full-length (1–1299) (protein)
chain: MAAETQTLNFGPEWLRALSSGGSITSPPLSPALPKYKLADYRYGREEMLALFLKDNKIPSDLLDKEFLPILQEEPLPPLALVPFTEEEQRNFSMSVNSAAVLRLTGRGGGGTVVGAPRGRSSSRGRGRGRGECGFYQRSFDEVEGVFGRGGGREMHRSQSWEERGDRRFEKPGRKDVGRPNFEEGGPTSVGRKHEFIRSESENWRIFREEQNGEDEDGGWRLAGSRRDGERWRPHSPDGPRSAGWREHMERRRRFEFDFRDRDDERGYRRVRSGSGSIDDDRDSLPEWCLEDAEEEMGTFDSSGAFLSLKKVQKEPIPEEQEMDFRPVDEGEECSDSEGSHNEEAKEPDKTNKKEGEKTDRVGVEASEETPQTSSSSARPGTPSDHQSQEASQFERKDEPKTEQTEKAEEETRMENSLPAKVPSRGDEMVADVQQPLSQIPSDTASPLLILPPPVPNPSPTLRPVETPVVGAPGMGSVSTEPDDEEGLKHLEQQAEKMVAYLQDSALDDERLASKLQEHRAKGVSIPLMHEAMQKWYYKDPQGEIQGPFNNQEMAEWFQAGYFTMSLLVKRACDESFQPLGDIMKMWGRVPFSPGPAPPPHMGELDQERLTRQQELTALYQMQHLQYQQFLIQQQYAQVLAQQQKAALSSQQQQQLALLLQQFQTLKMRISDQNIIPSVTRSVSVPDTGSIWELQPTASQPTVWEGGSVWDLPLDTTTPGPALEQLQQLEKAKAAKLEQERREAEMRAKREEEERKRQEELRRQQEEILRRQQEEERKRREEEELARRKQEEALRRQREQEIALRRQREEEERQQQEEALRRLEERRREEEERRKQEELLRKQEEEAAKWAREEEEAQRRLEENRLRMEEEAARLRHEEEERKRKELEVQRQKELMRQRQQQQEALRRLQQQQQQQQLAQMKLPSSSTWGQQSNTTACQSQATLSLAEIQKLEEERERQLREEQRRQQRELMKALQQQQQQQQQKLSGWGNVSKPSGTTKSLLEIQQEEARQMQKQQQQQQQHQQPNRARNNTHSNLHTSIGNSVWGSINTGPPNQWASDLVSSIWSNADTKNSNMGFWDDAVKEVGPRNSTNKNKNNASLSKSVGVSNRQNKKVEEEEKLLKLFQGVNKAQDGFTQWCEQMLHALNTANNLDVPTFVSFLKEVESPYEVHDYIRAYLGDTSEAKEFAKQFLERRAKQKANQQRQQQQLPQQQQQQPPQQPPQQPQQQDSVWGMNHSTLHSVFQTNQSNNQQSNFEAVQSGKKKKKQKMVRADPSLLGFSVNASSERLNMGEIETLDDY
With B1 the “effect on reporter lacking the MS2-binding sites” value [3] was “did not repress a reporter lacking the MS2-binding sites”, the “repression of tethered reporter by 4EHP in GYF1/2-null cells” value [4] was “restored by transient expression of wild-type GFP-tagged GYF2” and the “repression of MS2 reporter expression” value [2] was “repressed mRNA reporter expression in tethering assays”. For the same molecule, the “competitive advantage over 4E-BP1 for binding to 4EHP” value [5] was “the auxiliary sequences afford GYF2 a competitive advantage over 4E-BP1 for binding to 4EHP”.

B2: GYF2 C+L+NC+A: GYF2 residues K35–T105, complete 4EHP-binding region (peptide)
chain: KYKLADYRYGREEMLALFLKDNKIPSDLLDKEFLPILQEEPLPPLALVPFTEEEQRNFSMSVNSAAVLRLT
modifications: left off: MBP, N-terminal, state not stated | GB1, C-terminal, kept
In the case of B2, the “4E-BP1 displaced from 4EHP RE-LL” value [6] is reported as 40% and the “effect on 4EHP's affinity for the m7GpppG cap analog” value [7] is reported as “did not increase the affinity of 4EHP for an m^7GpppG cap analog”.
